How the values were obtained:
[1] = target: T1, Delta-type opioid receptor (Homo sapiens, UniProt P41143); test: Binding affinity to DOR-1 expressed in CHO cells after 90 mins; type: cell-based; settings: for Bmax: tested as the 125I-labelled form
Outline: (§1)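 Saturation binding of the carrier-free 125I-radioligand (KD) in membranes of CHO cells stably transfected with the named opioid receptor. For one DOR-1 saturation, specific activity was diluted 10-fold to allow higher ligand concentrations. Curves were fit to a single site by nonlinear regression. KD is the mean ± SEM of at least 3 independent determinations.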

[2] = target: T2, Kappa-type opioid receptor (Homo sapiens, UniProt P41145); test: Displacement of [3H]-U69593 from KOR-1 expressed in CHO cells after 60 mins; type: cell-based
T2 sequence (P41145 whole entry): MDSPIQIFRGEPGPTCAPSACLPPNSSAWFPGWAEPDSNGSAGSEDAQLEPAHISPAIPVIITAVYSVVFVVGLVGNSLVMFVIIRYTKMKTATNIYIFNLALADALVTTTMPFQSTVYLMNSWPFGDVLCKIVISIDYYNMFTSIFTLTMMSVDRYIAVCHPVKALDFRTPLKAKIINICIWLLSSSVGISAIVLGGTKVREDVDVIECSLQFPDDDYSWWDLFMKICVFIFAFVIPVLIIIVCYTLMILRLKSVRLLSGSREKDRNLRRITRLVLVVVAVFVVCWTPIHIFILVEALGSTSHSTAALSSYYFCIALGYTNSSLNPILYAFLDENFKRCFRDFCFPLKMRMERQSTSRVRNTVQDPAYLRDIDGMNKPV
Outline: (§2)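 Competition binding in membranes of CHO cells stably transfected with MOR-1, DOR-1 or KOR-1. Tracers were 1 nM 3H-DAMGO (MOR-1), 3H-DPDPE (DOR-1) or 3H-U69,593 (KOR-1). IC50 came from nonlinear regression and was converted to Ki. Values are the mean ± SEM of at least three independent replications.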

Mu-type opioid receptor [3] = target: T3, Mu-type opioid receptor (Homo sapiens, UniProt P35372); test: Binding affinity to MOR-1 expressed in CHO cells after 90 mins; type: cell-based; settings: for Bmax: tested as the 125I-labelled form; outline: as §1
T3 sequence (P35372 whole entry): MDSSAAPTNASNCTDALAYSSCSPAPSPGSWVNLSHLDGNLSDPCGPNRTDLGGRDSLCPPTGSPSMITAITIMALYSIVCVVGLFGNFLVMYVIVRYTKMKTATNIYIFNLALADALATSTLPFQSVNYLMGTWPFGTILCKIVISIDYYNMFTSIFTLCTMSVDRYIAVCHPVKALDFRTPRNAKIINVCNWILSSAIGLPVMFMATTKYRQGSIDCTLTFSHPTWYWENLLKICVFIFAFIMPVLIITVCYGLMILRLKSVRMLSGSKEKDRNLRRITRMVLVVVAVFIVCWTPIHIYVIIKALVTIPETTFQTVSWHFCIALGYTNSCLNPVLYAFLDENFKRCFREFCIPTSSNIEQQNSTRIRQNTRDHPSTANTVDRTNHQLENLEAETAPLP

[4] = target: T1, Delta-type opioid receptor; test: Displacement of [3H]-DPDPE from DOR-1 expressed in CHO cells after 60 mins; type: cell-based; outline: as §2
Mu-type opioid receptor [5] = target: T3, Mu-type opioid receptor; test: Displacement of [3H]-DAMGO from MOR-1 expressed in CHO cells after 150 mins; type: cell-based; outline: as §2
[6] = target: T2, Kappa-type opioid receptor; test: Binding affinity to KOR-1 expressed in CHO cells after 90 mins; type: cell-based; settings: for Bmax: tested as the 125I-labelled form; outline: as §1
[7] = target: T2, Kappa-type opioid receptor; test: Displacement of [125I]-IBNalA from KOR-1 expressed in CHO cells; type: cell-based
[8] = target: T2, Kappa-type opioid receptor; test: Displacement of [125I]-IBNtxA from KOR-1 expressed in CHO cells; type: cell-based
Mu-type opioid receptor [9] = target: T3, Mu-type opioid receptor; test: biochemical; type: cell-based, CHO
Mu-type opioid receptor [10] = target: T3, Mu-type opioid receptor; test: biochemical; type: cell-based, CHO; remark: listed apart in the source
Mu-type opioid receptor [11] = target: T3, Mu-type opioid receptor; test: biochemical; type: cell-based, CHO; remark: listed apart in the source

T1 sequence (P41143 whole entry): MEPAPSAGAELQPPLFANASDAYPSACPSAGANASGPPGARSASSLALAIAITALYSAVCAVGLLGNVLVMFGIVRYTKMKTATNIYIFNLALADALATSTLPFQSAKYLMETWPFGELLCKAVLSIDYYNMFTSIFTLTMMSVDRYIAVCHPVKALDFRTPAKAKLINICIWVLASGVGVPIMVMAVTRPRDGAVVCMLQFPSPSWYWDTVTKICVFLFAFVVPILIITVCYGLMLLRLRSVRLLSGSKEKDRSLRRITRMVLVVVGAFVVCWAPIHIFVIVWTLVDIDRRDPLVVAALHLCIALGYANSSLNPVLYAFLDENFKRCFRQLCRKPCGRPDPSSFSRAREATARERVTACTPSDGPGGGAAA

C=CCN1CC[C@]23c4c5ccc(O)c4O[C@H]2[C@H](NC(=O)c2cccc(I)c2)CC[C@@]3(O)[C@H]1C5
Bmax [1]: 2.7 pmol/mg | Ki [2]: 0.08 nM | Bmax (Mu-type opioid receptor [3]): 1.18 pmol/mg | Ki [4]: 2.55 nM | Ki (Mu-type opioid receptor [5]): 0.7 nM | Bmax [6]: 1.15 pmol/mg

C=CCN1CC[C@]23c4c5ccc(O)c4O[C@H]2[C@H](NC(=O)c2cccc([125I])c2)CC[C@@]3(O)[C@H]1C5
Kd [1]: 2.5 nM | Kd (Mu-type opioid receptor [3]): 0.22 nM | Kd [6]: 0.05 nM

O=C(N[C@@H]1CC[C@@]2(O)[C@H]3Cc4ccc(O)c5c4[C@@]2(CCN3CC2CC2)[C@H]1O5)c1cccc([125I])c1
Kd [1]: 0.24 nM | Kd (Mu-type opioid receptor [3]): 0.11 nM | Kd [6]: 0.027 nM

CN1CC[C@]23c4c5ccc(O)c4O[C@H]2[C@H](NC(=O)c2cccc([125I])c2)CC[C@@]3(O)[C@H]1C5
Kd (Mu-type opioid receptor [3]): 0.08 nM

N=C(N)Nc1ccc2[nH]c3c(c2c1)C[C@@]1(O)[C@H]2Cc4ccc(O)c5c4[C@@]1(CCN2CC1CC1)[C@H]3O5 [GUANIDINONALTRINDOLE]
Ki [7]: 0.19 nM | Ki [8]: 0.15 nM

CN1CC[C@]23c4c5ccc(O)c4O[C@H]2[C@H](NC(=O)c2cccc(I)c2)CC[C@@]3(O)[C@H]1C5
Ki [2]: 9 nM | Bmax (Mu-type opioid receptor [3]): 1.49 pmol/mg | Ki (Mu-type opioid receptor [5]): 1.75 nM

C=CCN1CC[C@]23CCCC[C@H]2[C@H]1Cc1ccc(O)cc13 [LEVALLORPHAN]
Ki (Mu-type opioid receptor [9]): 1.69 nM | Ki (Mu-type opioid receptor [10]): 0.48 nM | Ki (Mu-type opioid receptor [11]): 1.29 nM

O=C(N[C@@H]1CC[C@@]2(O)[C@H]3Cc4ccc(O)c5c4[C@@]2(CCN3CC2CC2)[C@H]1O5)c1cccc(I)c1
Bmax [1]: 0.96 pmol/mg | Ki [2]: 0.23 nM | Bmax (Mu-type opioid receptor [3]): 3.81 pmol/mg | Ki [4]: 0.58 nM | Ki (Mu-type opioid receptor [5]): 2.5 nM | Bmax [6]: 0.57 pmol/mg

From ChEMBL document CHEMBL1795226, “Generation of novel radiolabeled opiates through site-selective iodination” (Bioorg Med Chem Lett, 2011)
